pIC50: −log10 of the molar value. Peptide text beside a SMILES is read from it.
biological target: Ephrin type-A receptor 4 (Homo sapiens, UniProt P54764); assay: Antagonist activity against human EphA4 receptor assessed as inhibition of binding of alkaline phosphatase-fused ephrin-A5 to immobilized EphA4 Fc by ELISA; settings: not given
Sequence (P54764 whole entry, the tested form may be a part): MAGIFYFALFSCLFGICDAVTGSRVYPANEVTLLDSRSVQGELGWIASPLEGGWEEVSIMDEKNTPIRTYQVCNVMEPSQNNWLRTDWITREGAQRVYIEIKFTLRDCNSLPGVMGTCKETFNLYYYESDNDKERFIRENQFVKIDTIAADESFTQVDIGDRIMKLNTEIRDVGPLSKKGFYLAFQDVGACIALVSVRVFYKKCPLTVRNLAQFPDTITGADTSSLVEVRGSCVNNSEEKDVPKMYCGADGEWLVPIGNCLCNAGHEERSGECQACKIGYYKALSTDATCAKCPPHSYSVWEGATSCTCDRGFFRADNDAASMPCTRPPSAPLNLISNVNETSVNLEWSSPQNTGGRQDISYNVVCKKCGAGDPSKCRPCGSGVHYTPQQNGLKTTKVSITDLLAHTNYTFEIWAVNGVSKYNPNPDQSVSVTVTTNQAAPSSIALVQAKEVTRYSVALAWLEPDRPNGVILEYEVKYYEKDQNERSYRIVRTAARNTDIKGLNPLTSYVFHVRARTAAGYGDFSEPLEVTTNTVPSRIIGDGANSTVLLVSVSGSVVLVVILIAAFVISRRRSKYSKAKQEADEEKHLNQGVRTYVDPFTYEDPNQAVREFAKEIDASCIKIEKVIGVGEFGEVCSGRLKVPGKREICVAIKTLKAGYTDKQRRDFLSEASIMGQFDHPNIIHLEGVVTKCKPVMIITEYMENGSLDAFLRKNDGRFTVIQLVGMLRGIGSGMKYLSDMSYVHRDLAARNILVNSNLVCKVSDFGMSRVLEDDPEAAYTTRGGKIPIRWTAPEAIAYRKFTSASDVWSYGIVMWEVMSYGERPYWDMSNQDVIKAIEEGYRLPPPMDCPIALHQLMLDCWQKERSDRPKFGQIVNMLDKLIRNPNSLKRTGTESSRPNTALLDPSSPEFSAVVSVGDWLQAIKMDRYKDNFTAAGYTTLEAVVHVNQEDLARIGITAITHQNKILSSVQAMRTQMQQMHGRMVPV

pIC50	SMILES
< 5.00	CC(C)[C@@H]1NC(=O)[C@@H](NC(=O)[C@H](Cc2ccc(O)cc2)NC(=O)[C@@H]2CCCN2C(=O)CCN)CSSC[C@@H](C(N)=O)NC(=O)[C@H](Cc2c[nH]c3ccccc23)NC(=O)[C@H](CCC(=O)O)NC(=O)[C@H](CCC(=O)O)NC(=O)CCNC(=O)[C@H](CCCNC(=N)N)NC(=O)[C@H](Cc2ccc(O)cc2)NC1=O (HELM PEPTIDE1{[bAla].P.Y.C.V.Y.R.[bAla].E.E.W.C.[am]}$PEPTIDE1,PEPTIDE1,4:R3-12:R3$$$V2.0)

test system: not listed separately; assay: Half life in mouse plasma assessed as remaining peptide antagonistic activity for inhibition of binding of alkaline phosphatase-fused ephrin-A5 to immobilized EphA4 Fc incubated for 3 days by ELISA; assay type: cell-free; settings: not given
Outline: (§1)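 Peptide was incubated in mouse plasma or rat CSF for various periods. The residual ability to inhibit ephrin-A5–EphA4 interaction was then measured by ELISA, and the half-life of active peptide was derived from the loss of activity over time.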

SMILES	half-life [h]
CC(C)[C@@H]1NC(=O)[C@@H](NC(=O)[C@H](Cc2ccc(O)cc2)NC(=O)[C@@H]2CCCN2)CSSC[C@@H](C(N)=O)NC(=O)[C@H](CO)NC(=O)[C@H](Cc2c[nH]c3ccccc23)NC(=O)[C@H](CO)NC(=O)CCNC(=O)[C@H](CCCNC(=N)N)NC(=O)[C@H](Cc2ccc(O)cc2)NC1=O	15
CC(=O)N1CCC[C@H]1C(=O)N[C@@H](Cc1ccc(O)cc1)C(=O)N[C@H]1CSSC[C@@H](C(N)=O)NC(=O)[C@H](CO)NC(=O)[C@H](Cc2c[nH]c3ccccc23)NC(=O)[C@H](CO)NC(=O)CCNC(=O)[C@H](CCCNC(=N)N)NC(=O)[C@H](Cc2ccc(O)cc2)NC(=O)[C@H](C(C)C)NC1=O	> 72
CC(C)[C@@H]1NC(=O)[C@@H](NC(=O)[C@H](Cc2ccc(O)cc2)NC(=O)[C@@H]2CCCN2C(=O)CCN)CSSC[C@@H](C(N)=O)NC(=O)[C@H](CCC(=O)O)NC(=O)[C@H](Cc2c[nH]c3ccccc23)NC(=O)[C@H](CCC(=O)O)NC(=O)CCNC(=O)[C@H](CCCNC(=N)N)NC(=O)[C@H](Cc2ccc(O)cc2)NC1=O	> 72
CC(=O)N[C@@H](C)C(=O)N1CCC[C@H]1C(=O)N[C@@H](Cc1ccc(O)cc1)C(=O)N[C@H]1CSSC[C@@H](C(N)=O)NC(=O)[C@H](CO)NC(=O)[C@H](Cc2c[nH]c3ccccc23)NC(=O)[C@H](CO)NC(=O)CCNC(=O)[C@H](CCCNC(=N)N)NC(=O)[C@H](Cc2ccc(O)cc2)NC(=O)[C@H](C(C)C)NC1=O	72
CC(C)[C@@H]1NC(=O)[C@@H](NC(=O)[C@H](Cc2ccc(O)cc2)NC(=O)[C@@H]2CCCN2C(=O)[C@@H](C)N)CSSC[C@@H](C(N)=O)NC(=O)[C@H](CO)NC(=O)[C@H](Cc2c[nH]c3ccccc23)NC(=O)[C@H](CO)NC(=O)CCNC(=O)[C@H](CCCNC(=N)N)NC(=O)[C@H](Cc2ccc(O)cc2)NC1=O	> 72
CC(C)[C@@H]1NC(=O)[C@@H](NC(=O)[C@H](Cc2ccc(O)cc2)NC(=O)CCCCN)CSSC[C@@H](C(N)=O)NC(=O)[C@H](CO)NC(=O)[C@H](Cc2c[nH]c3ccccc23)NC(=O)[C@H](CO)NC(=O)CCNC(=O)[C@H](CCCNC(=N)N)NC(=O)[C@H](Cc2ccc(O)cc2)NC1=O	> 72
CC(C)[C@@H]1NC(=O)[C@@H](NC(=O)[C@H](Cc2ccc(O)cc2)NC(=O)[C@@H]2CCCN2C(=O)[C@H](C)N)CSSC[C@@H](C(N)=O)NC(=O)[C@H](CO)NC(=O)[C@H](Cc2c[nH]c3ccccc23)NC(=O)[C@H](CO)NC(=O)CCNC(=O)[C@H](CCCNC(=N)N)NC(=O)[C@H](Cc2ccc(O)cc2)NC1=O	< 3
CC(C)[C@@H]1NC(=O)[C@@H](NC(=O)[C@H](Cc2ccc(O)cc2)NC(=O)CCCCCN)CSSC[C@@H](C(N)=O)NC(=O)[C@H](CO)NC(=O)[C@H](Cc2c[nH]c3ccccc23)NC(=O)[C@H](CO)NC(=O)CCNC(=O)[C@H](CCCNC(=N)N)NC(=O)[C@H](Cc2ccc(O)cc2)NC1=O	> 72

More lines, now with the values ahead:

half-life [h]	SMILES
> 72	CNCC(=O)N[C@@H](Cc1ccc(O)cc1)C(=O)N[C@H]1CSSC[C@@H](C(N)=O)NC(=O)[C@H](CO)NC(=O)[C@H](Cc2c[nH]c3ccccc23)NC(=O)[C@H](CO)NC(=O)CCNC(=O)[C@H](CCCNC(=N)N)NC(=O)[C@H](Cc2ccc(O)cc2)NC(=O)[C@H](C(C)C)NC1=O
> 72	CC(C)[C@@H]1NC(=O)[C@@H](NC(=O)[C@H](Cc2ccc(O)cc2)NC(=O)CCCN)CSSC[C@@H](C(N)=O)NC(=O)[C@H](CO)NC(=O)[C@H](Cc2c[nH]c3ccccc23)NC(=O)[C@H](CO)NC(=O)CCNC(=O)[C@H](CCCNC(=N)N)NC(=O)[C@H](Cc2ccc(O)cc2)NC1=O
6	CC(C)[C@@H]1NC(=O)[C@@H](NC(=O)[C@H](Cc2ccc(O)cc2)NC(=O)CN)CSSC[C@@H](C(N)=O)NC(=O)[C@H](CO)NC(=O)[C@H](Cc2c[nH]c3ccccc23)NC(=O)[C@H](CO)NC(=O)CCNC(=O)[C@H](CCCNC(=N)N)NC(=O)[C@H](Cc2ccc(O)cc2)NC1=O
30	CC(C)[C@@H]1NC(=O)[C@@H](NC(=O)[C@H](Cc2ccc(O)cc2)NC(=O)CCN)CSSC[C@@H](C(N)=O)NC(=O)[C@H](CO)NC(=O)[C@H](Cc2c[nH]c3ccccc23)NC(=O)[C@H](CO)NC(=O)CCNC(=O)[C@H](CCCNC(=N)N)NC(=O)[C@H](Cc2ccc(O)cc2)NC1=O

test system: not listed separately; assay: Stability in Sprague-Dawley rat CSF assessed as remaining peptide antagonistic activity for inhibition of binding of alkaline phosphatase-fused ephrin-A5 to immobilized EphA4 Fc incubated for 3 days by ELISA; assay type: tissue-based, Cerebrospinal fluid; settings: in vitro, 72 h; outline: as §1

Stability	SMILES
Stable	CC(C)[C@@H]1NC(=O)[C@@H](NC(=O)[C@H](Cc2ccc(O)cc2)NC(=O)[C@@H]2CCCN2C(=O)[C@@H](C)N)CSSC[C@@H](C(N)=O)NC(=O)[C@H](CO)NC(=O)[C@H](Cc2c[nH]c3ccccc23)NC(=O)[C@H](CO)NC(=O)CCNC(=O)[C@H](CCCNC(=N)N)NC(=O)[C@H](Cc2ccc(O)cc2)NC1=O

test system: HT-22; assay: Cytotoxicity against mouse HT22 cells at 15 to 30 uM after 24 hrs by MTT assay; assay type: cell-based; settings: ht-22, 24 h
Outline: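 HT22 neuronal cells were grown 24 h with 15 or 30 μM peptide, alongside controls receiving the matching DMSO concentration. Cell number was quantified by MTT, with averages ± SE from 5 measurements.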

SMILES	Activity
CC(C)[C@@H]1NC(=O)[C@@H](NC(=O)[C@H](Cc2ccc(O)cc2)NC(=O)[C@@H]2CCCN2C(=O)CCN)CSSC[C@@H](C(N)=O)NC(=O)[C@H](CCC(=O)O)NC(=O)[C@H](Cc2c[nH]c3ccccc23)NC(=O)[C@H](CCC(=O)O)NC(=O)CCNC(=O)[C@H](CCCNC(=N)N)NC(=O)[C@H](Cc2ccc(O)cc2)NC1=O	Non-Toxic
